The record followed here is publication PMC11219355 (Heliyon, 2024).

In data set [1] the test system is methicillin-resistant Staphylococcus aureus (MRSA) (DMST 20646). The experiment in a line: Antibacterial growth inhibition. In kind it is cell-based. The following applies: antibiotic 500 μg/mL, 37 °C, 18–22 h, OD600. The gist of the method:
(§1)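 Inocula: C. acnes grown anaerobically in Schaedler broth at 37 °C for 72 h and adjusted to OD600 0.1. S. aureus and MRSA single colonies grown in nutrient broth at 37 °C for 18 h and adjusted to OD600 0.001. Suspensions were mixed 1:1 with peptide (1000 μg/mL) or ampicillin/clindamycin (500 μg/mL) solutions. Untreated culture served as 0 % inhibition. Three repeats, mean ± SD.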

The test system of data set [2] is Staphylococcus aureus (ATCC 25923). The experiment in a line: Antibacterial growth inhibition. The format is cell-based. Particulars: S. aureus; antibiotic 500 μg/mL; 37 °C, 18–22 h, OD600. The procedure, abridged: as §1
Data set [3] deals with Cutibacterium acnes (DMST 14916). The experiment in a line: Antibacterial growth inhibition. The format is cell-based. The following applies: C. acnes; antibiotic 500 μg/mL; 37 °C, 18–22 h, OD600. The gist of the method: as §1
Data set [4] deals with C. acnes, S. aureus and MRSA. As to the kind of experiment: Antibacterial growth inhibition, stated as one range over the three strains. The format is cell-based, Cutibacterium acnes; Staphylococcus aureus. Particulars: peptide 1000 μg/mL. The procedure, abridged: as §1
The subject of data set [5] is RAW 264.7 cells. The experiment in a line: RAW 264.7 cytotoxicity assay. The following applies: RAW 264.7, MTT, peptide 1000 μg/mL, 24 h. In kind it is cell-based, Murine. The gist of the method: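 Murine macrophages were grown in DMEM plus 10 % heat-inactivated FBS and 1 % antibiotic-antimycotic (37 °C, 5 % CO2) and seeded overnight at 2 × 10⁴ cells/well. Peptide was added at 1000 μg/mL final for 24 h. MTT was added at 0.5 mg/mL final in fresh medium for 30 min. Formazan was dissolved in DMSO and read at OD570. Viability was expressed versus untreated cells. Three repeats, mean ± SD.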

As for `CCC[C@@H]1C[C@@H](C(=O)N[C@@H]([C@H]2O[C@H](SC)[C@H](O)[C@@H](O)[C@H]2O)[C@H](C)Cl)N(C)C1` [clindamycin], the growth inhibition was 51.86% in data set [1], 96.35% in data set [2] and 100.00% in data set [3].

In the case of `CC1(C)S[C@@H]2[C@H](NC(=O)[C@H](N)c3ccccc3)C(=O)N2[C@H]1C(=O)O` [ampicillin], the growth inhibition was determined as 100.00% in data set [1], 97.85% in data set [2] and 92.92% in data set [3].

For the compound IIDVKMLS [IS8], the “relative antibacterial potency among the 8 peptides, in words” value in data set [4] is “least potent peptide”.

As to RKLLEGEE [RE8], the “reduction in cell viability” value in data set [5] is roughly 15%.
